FGF22 binding: binders of recombinant human FGF22 by thermal shift | 340,000 compounds, 1.5% hits | SYPRO orange fluorescence; percent of sucrose octasulfate shift, DMSO zero | activity (Tm shift, normalised), % at 9.99 µM;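 active = mean Tm shift, scaled 0 neutral to 100 positive control, at about 1.3% or above, every replicate too, limit read from the data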
Target sequence (Q9HCT0 whole entry, looked up): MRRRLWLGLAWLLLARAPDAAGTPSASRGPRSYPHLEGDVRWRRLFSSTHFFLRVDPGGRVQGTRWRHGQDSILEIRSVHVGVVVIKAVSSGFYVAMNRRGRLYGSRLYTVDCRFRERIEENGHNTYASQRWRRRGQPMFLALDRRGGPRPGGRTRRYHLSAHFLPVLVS
Cneo AK release: causes C. neoformans cell lysis. adenylate kinase release luminescence, 4 h; normalised: neutral wells 0, clomiphene wells 100. lysis activity, % at 15 µM. 360,000 compounds, 0.2% hits. AID 651654;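 active = mean lysis activity across replicates of at least 80%, whatever share of replicates individually reach that level; inactive = mean lysis activity below 80%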
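Material – log-phase Cryptococcus neoformans yeast cells · Input – 5 × 10^6 yeast cells/mL · Medium – fresh YPD growth medium · Doses – single compound concentration per well · Timing – static 4 h at 37 °C with compound, 1 h detection · Detection – adenylate kinase release luminescence · Read-out – signal increase indicating cell lysis · Control set – Clomiphene as positive lysis control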
PGC1a acetyl inh: PGC1a acetylation modulation, inhibitor mode; inhibition, % at 15.6 µM; U2OS PGC1a acetylation, AlphaScreen anti-acetyl-lysine; with virally co-expressed GCN5 acetyltransferase; 350,000 compounds, 0.17% hits;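 active = every replicate shows inhibition of at least 40%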;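 note: 0% = neutral control wells and 100% = positive control wells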
Vif imaging: inhibitors of HIV Vif | 340,000 compounds, 0.35% hits | HEK293T cells, Vif self-association by quenched fluorescence, imaging, 24 h | inhibition, % at 7.49 µM; in the data active = inhibition above about 50%, passing the limit was not always enough
rRNA inh HTS: inhibits bacterial ribosomal RNA function over humanized ribosomes | E. coli WT GFP vs humanized-ribosome RFP mutants, fluorescence, 24 h; stronger effect = lower value; DMSO median 0, no signal -100 | GFP signal change (wild-type ribosome), % (concentration not given with the values) | 350,000 compounds, 1.6% hits;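 active = significant combined selectivity score with lowered wild-type GFP, culture density cut under 30%, mutant RFP and density less affected; inactive = any of these conditions unmet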
PglD DTNB: blocks C. jejuni PglD acetyltransferase activity; inhibition, % at 12.5 µM; purified PglD enzyme, DTNB colorimetric CoA detection; 360,000 compounds, 0.098% hits; in the data active = inhibition above about 16%, passing the limit was not always enough
An asterisk follows results filed as active; . = not tested or not shown; ! = not active in a repeat. The list is not random: actives were taken first. Their share in the collection is about 2.9%.

SMILES	FGF22 binding	Cneo AK release	PGC1a acetyl inh	Vif imaging	rRNA inh HTS	PglD DTNB
C=CCNC(=O)c1ccccc1NC(=O)COc1ccc(OC)cc1	44*	.	.	14	11	.
CO[C@H]1CC[C@@H]2CCN(C)C(=O)[C@@H](C)N(C)C(=O)c3cc(C#N)ccc3OC[C@@H]1O2	0	-1	.	.	1	-1
Cc1ccc(OCc2nnc(N)s2)cc1	44*	.	-1	2	11	.
C=CCOc1ccc(CN(C)CC(=O)Nc2ccccc2[N+](=O)[O-])cc1	0	6	-7	1	-24*	.
COC(=O)C[C@H]1CC[C@H]2[C@@H](COc3ccc(NC(=O)c4ccc(F)c(F)c4)cc3C(=O)N2C)O1	.	1	-4	.	-2	-4
NC(=O)CC(NC(=O)c1ccc(Br)cc1)c1ccc(NC2CCCCC2)c([N+](=O)[O-])c1 (configuration not stated)	0	0	.	-1	5	-10
Cc1ccc(CN2CCN(Cc3cn(C(C)C)c4ccccc34)CC2CCO)o1 (configuration not stated)	0	0	-6	-2	-2	-1
CN1C(=O)c2cc(NC(=O)c3ccccc3Cl)ccc2OC[C@@H]2O[C@H](CC(=O)O)CC[C@@H]21	0	-2	2	.	1	1
CNS(=O)(=O)c1ccc(NC(=O)c2cnn3c(C(F)F)cc(-c4ccccc4)nc23)cc1	43*	-2	-1	2	1	-1
COc1ccc(-c2cccc(-c3cc(=O)oc4cc(OC)cc(OC)c34)c2)cc1	0	4	-21	3	10	3
CC(C)NC(=O)N(C)C[C@@H]1OCCCC[C@@H](C)Oc2ccc(NC(=O)c3ccccc3)cc2C(=O)N([C@@H](C)CO)C[C@@H]1C	0	-1	0	.	2	2
O=C(CCS(=O)(=O)c1ccccc1)Nc1ncc([N+](=O)[O-])s1	0	-2	-4	0	-22*	-1
CCCN(C)C[C@H]1Oc2cc(C#Cc3cccc(OC)c3)ccc2S(=O)(=O)N([C@H](C)CO)C[C@H]1C	.	.	-30	.	0	.
Cc1ccc2c(C)c(C(=O)N3CCN(Cc4ccccn4)CC3)oc2c1C	0	82*	.	4	-7	-1
CO[C@H]1CN(C)C(=O)c2ccc(NC(=O)Cc3ccccc3)cc2OC[C@H](C)N(C)C[C@@H]1C	.	.	.	.	0	.
Cc1ccc(SCCC(=O)Nc2ccccc2Br)cc1	43*	-3	-2	10	-2	-1
C[C@H]1CN([C@@H](C)CO)C(=O)CCCn2nncc2CO[C@H]1CN(C)CC1CC1	0	-1	-3	.	2	1
CCCN1[C@@H]2c3ccc(-c4cccnc4)c(=O)n3C[C@@H]2[C@@H](CO)[C@@H]1C(=O)NC1CCCC1	.	.	2	.	-5	.
C[C@@H]1CCCCO[C@@H](CN(C)C(=O)CCCN(C)C)[C@H](C)CN([C@@H](C)CO)C(=O)c2cc(NC(=O)c3ccncc3)ccc2O1	0	-1	4	.	2	3
CNC(=S)N(CCc1c(C)[nH]c2ccccc12)Cc1ccco1	0	.	.	2	-20*	.
CO[C@@H]1CN(C)C(=O)c2cc(NC(=O)c3cnccn3)ccc2OC[C@H](C)N(CCc2ccccc2)C[C@H]1C	0	1	1	.	-3	1
CC(Sc1nc(N)cc(=O)[nH]1)C(=O)Nc1sc2c(c1C#N)CCCC2 (configuration not stated)	0	.	-9	-20	-33	.
COc1ccc(NC(=O)COC(=O)/C=C/c2ccccc2[N+](=O)[O-])cc1	.	1	-9	-4	.	5
COc1ccc(-c2nc(CN3CCN(Cc4cccc(Cl)c4)CC3)c(C)o2)cc1	0	6	0	-12	-33*	4
CC=Cc1ccc2n(c1=O)C[C@H]1[C@H](CO)[C@@H](C(=O)N3CCOCC3)N(CC3CC3)[C@@H]21 (mixture of isomers)	0	84*	.	.	0	0
SMILES	FGF22 binding	Cneo AK release	PGC1a acetyl inh	Vif imaging	rRNA inh HTS	PglD DTNB
CC(C)NC(=O)N1[C@H](CN(C)C(=O)c2ccccc2)[C@@H](c2ccccc2)[C@@H]1CO	-1	3	1	.	-2	-1
O=C(CSc1nc2ccccc2s1)Nc1ccc2c(c1)OCO2	0	.	.	-2	-28*	.
CN(Cc1cnc2nc(N)nc(N)c2n1)c1ccc(C(=O)N[C@@H](CCC(=O)O)C(=O)O)cc1	0	-1	43*!	-3	.	-2
COc1ccc(NC(=O)Nc2ccc3c(c2)C(=O)N([C@H](C)CO)C[C@H](C)[C@@H](CN(C)C(=O)Nc2cccc4ccccc24)OCCCC[C@@H](C)O3)cc1	0	-1	4	.	3	1
O=C(Nc1ccc(F)cc1)N[C@H]1CC[C@H](CCn2cc(-c3ccccc3F)nn2)O[C@H]1CO	0	-1	23	.	0	-3
COc1cc(CNCCN2CCOCC2)ccc1OCc1cccc(Cl)c1	.	4	-4	3	.	0
CC(Cc1ccccc1)NC(=S)CN1CCCC1=S (configuration not stated)	0	.	.	-7	-21*	.
Cc1noc(C)c1NC(=O)Nc1ccc2c(c1)C(=O)N([C@@H](C)CO)C[C@@H](C)[C@@H](CN(C)C(=O)Nc1c(C)noc1C)OCCCC[C@@H](C)O2	0	1	9	.	1	2
Cc1ccccc1Nc1cccc2nonc12	1	5	-9	-7	-40*	5
S=c1[nH]nc2sc3ccccc3n12	0	2	2	-3	-5	-5
O=C(Nc1ccc2c(c1)nc1n2CCOC1)c1ccccc1	.	-1	-4	58*	.	5
O=S(=O)(N[C@H]1CC[C@H](CCn2cc(C3(O)CCCC3)nn2)O[C@@H]1CO)c1ccccc1	0	-2	8	.	-5	-1
C[C@@H]1CN([C@@H](C)CO)C(=O)c2cc(NC(=O)c3ccncc3)ccc2O[C@@H](C)CCCCO[C@H]1CN(C)Cc1ccncc1	0	-1	0	.	-3	-1
CC(C)Cc1ccc(/C=C/C(=O)N2CCCCC2)cc1	0	.	0	-3	2	.
Cc1cc(NS(=O)(=O)c2ccc(NC(=O)c3ccc(Cl)cc3Cl)cc2)no1	0	-1	.	55*	-5	7
C[C@@H]1CC[C@H](Cc2ccc(-n3cccc3)cc2)N1C(=O)OC(C)(C)C	0	1	5	-3	0	0
Cc1nc(NC(=S)Nc2ccccc2)sc1C	43*	.	.	-1	-27*	.
CCC(=O)N[C@@H]1C=C[C@H](CC(=O)OC)O[C@H]1CO	0	18	3	.	1	-1
Cc1ccc(S(=O)(=O)N[C@H]2CC[C@H](CCNC(=O)C3CCOCC3)O[C@@H]2CO)cc1	1	-8	0	.	1	4

Screening data (PubChem)
